Assay results taken from ChEMBL document CHEMBL1156517, “Targeting thyroid hormone receptor-beta agonists to the liver reduces cholesterol and triglycerides and improves the therapeutic index” (Proc Natl Acad Sci U S A, 2007).
Active and inactive are the calls of the source. The rule behind the calls is not given here.

Legend:
Mus musculus [1] = assay: Reduction in plasma cholesterol level in po dosed diet-induced obese C57BL/6 mouse after 2 weeks; format: functional; parameters: scale not given: the % may be the effect or the level left
Method in brief: (§1)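 Male C57BL/6 mice, about 4 weeks old, fed a high-fat diet (60% kcal fat) for about 170 days. Assigned to groups (n = 8) matched for cholesterol and body weight. Dosed orally once daily in 0.5% CMC/1% Lutrol F68 for 2 weeks. Baseline blood taken by tail nick. At end, cardiac-puncture blood used for cholesterol, TGs, glucose and thyroid hormones; liver weighed and hepatic TGs measured.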

Mus musculus [2] = assay: Decrease in cholesterol level in wild-type C57BL/6 mouse at 5 mg/kg/day once daily for 7 days; format: functional, organism-based
Rattus norvegicus [3] = assay: Toxicity in Sprague-Dawley rat assessed as suppression of thyroid hormone axis measured by decrease in free 3,5,3',5'-tetraiodo-L-thyronine level at 1 mg/kg, po after 7 weeks; format: organism-based; parameters: dose 1 mg/kg, route oral; conditions: in vivo, 1176 h
Method in brief: (§2)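 Male SD rats (n = 5–6 per group; baseline group n = 8) given vehicle (0.5% CMC/1% Lutrol F68) or drug orally once daily. One group per cohort weighed and killed by decapitation without anesthesia after 1, 2, 4 and 7 weeks. Trunk-blood serum assayed for total/free T3 and T4; TSH by [125I] radioimmunoassay with magnetic separation. Pituitary TSHβ mRNA also measured.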

Mus musculus [4] = assay: Decrease in cholesterol level in wild-type C57BL/6 mouse at 0.5 mg/kg/day once daily for 7 days; format: functional, organism-based
Rattus norvegicus [5] = assay: Toxicity in Sprague-Dawley rat assessed as suppression of thyroid hormone axis measured by decrease in free 3,5,3',5'-triiodo-L-thyronine level at 0.1 mg/kg, po after 7 weeks; format: organism-based; parameters: dose 0.1 mg/kg, route oral; conditions: in vivo, 1176 h; method in brief: as §2
Rattus norvegicus [6] = assay: Toxicity in Sprague-Dawley rat assessed as suppression of thyroid hormone axis measured by decrease in total […]-L-thyronine level at 0.1 mg/kg, po after 7 weeks; format: organism-based; parameters: dose 0.1 mg/kg, route oral; conditions: in vivo, 1176 h
Rattus norvegicus [7] = assay: Toxicity in Sprague-Dawley rat assessed as suppression of thyroid hormone axis measured by decrease in free 3,5,3',5'-triiodo-L-thyronine level at 1 mg/kg, po after 7 weeks; format: organism-based; parameters: dose 1 mg/kg, route oral; conditions: in vivo, 1176 h; method in brief: as §2
Rattus norvegicus [8] = assay: Effect on type 1 iodothyronine deiodinase mRNA expression in po dosed Sprague-Dawley rat liver; format: functional, organism-based; conditions: TDE = time-dependent effect
Method in brief: (§3)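 Killed 3, 8 and 24 h post-dose under 2.5% isoflurane. Pituitary and thyroid snap-frozen; liver, heart, soleus, spleen and kidney freeze-clamped. mRNA by quantitative real-time PCR, expressed as fold-change vs vehicle.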

Mus musculus [9] = assay: Decrease in body weight in diet-induced obese C57BL/6 mouse at 0.03 mg/kg, po; format: functional; parameters: scale not given: the % may be the effect or the level left
Rattus norvegicus [10] = assay: Toxic cardiac effect on Sprague-Dawley rat assessed as increase in heart rate at >= 1 mg/kg/day, po for 7 days; format: toxicity, organism-based; parameters: route oral; conditions: in vivo, 168 h
Method in brief: (§4)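 Male SD rats (n = 6 per group) dosed daily by oral gavage for 7 days; vehicle group included. On day 7, rats anesthetized with isoflurane; catheter-tip transducer inserted into left ventricle via right carotid artery. LV pressure, LV dP/dt and heart rate (lead I ECG) recorded digitally. Systolic/diastolic aortic pressure taken by retracting catheter into proximal aorta.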

Mus musculus [11] = assay: Decrease in liver weight in po dosed diet-induced obese C57BL/6 mouse after 14 days; format: functional; parameters: scale not given: the % may be the effect or the level left
Method in brief: (§5)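 DIO mice were male C57BL/6 fed a 60%-fat (by kcal) diet from about 4 weeks of age for about 170 days. They were grouped (n = 8) to match cholesterol and body weight. Dosing was oral, once daily for 2 weeks, in 0.5% CMC/1% Lutrol F68. At kill, blood was taken by cardiac puncture for plasma TGs. The liver was removed and weighed, and hepatic TGs were measured.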

Rattus norvegicus [12] = assay: Toxic cardiac effect on Sprague-Dawley rat assessed as decrease in body weight gain at 1 mg/kg/day, po; format: toxicity, organism-based; parameters: route oral; scale not given: the % may be the effect or the level left; conditions: in vivo
Rattus norvegicus [13] = assay: Effect on malic enzyme mRNA expression in po dosed Sprague-Dawley rat liver; format: functional, organism-based; conditions: TDE = time-dependent effect; method in brief: as §3
Rattus norvegicus [14] = assay: Toxic cardiac effect in Sprague-Dawley rat assessed as increase in heart rate at 1 mg/kg/day, po; format: toxicity, organism-based; parameters: route oral; conditions: in vivo; method in brief: as §4
Rattus norvegicus [15] = assay: Toxicity in Sprague-Dawley rat assessed as suppression of thyroid hormone axis measured by decrease in TSH-beta mRNA level at 1 mg/kg, po after 7 weeks; format: organism-based; parameters: dose 1 mg/kg, route oral; conditions: in vivo, 1176 h; method in brief: as §2
Mus musculus [16] = assay: Increase in heart weight in po dosed diet-induced obese C57BL/6 mouse; format: functional, organism-based
Rattus norvegicus [17] = assay: Toxicity in Sprague-Dawley rat assessed as suppression of thyroid hormone axis measured by decrease in total 3,5,3',5'-tetraiodo-L-thyronine level at 1 mg/kg, po after 7 weeks; format: organism-based; parameters: dose 1 mg/kg, route oral; conditions: in vivo, 1176 h
Mus musculus [18] = assay: Effect on hepatic LDLR mRNA level in LDLR deficient C57BL/6 mouse at 0.5 mg/kg/day once daily for 7 days; format: functional
Rattus norvegicus [19] = assay: Toxicity in Sprague-Dawley rat assessed as suppression of thyroid hormone axis measured by assessed as decrease in total […]-L-thyronine level at 1 mg/kg, po after 7 weeks; format: organism-based; parameters: dose 1 mg/kg, route oral; conditions: in vivo, 1176 h; method in brief: as §2
Mus musculus [20] = assay: Decrease in cholesterol level in LDLR deficient C57BL/6 mouse at 0.5 mg/kg/day once daily for 7 days; format: functional, organism-based
Rattus norvegicus [21] = assay: Effect on SREBP-1c mRNA expression in po dosed Sprague-Dawley rat liver; format: functional, organism-based; conditions: TDE = time-dependent effect
Mus musculus [22] = assay: Effect on hepatic LDLR mRNA level in wild-type C57BL/6 mouse at 0.5 mg/kg/day once daily for 7 days; format: functional
Rattus norvegicus [23] = assay: Toxic cardiac effect on Sprague-Dawley rat assessed as increase in systolic aortic pressure at >= 1 mg/kg/day, po for 7 days; format: toxicity, organism-based; parameters: route oral; conditions: in vivo, 168 h; method in brief: as §4
Mus musculus [24] = assay: Reduction in blood glucose level in po dosed diet-induced obese C57BL/6 mouse; format: functional, organism-based; method in brief: as §1
Mus musculus [25] = assay: Decrease in cholesterol level in LDLR deficient C57BL/6 mouse at 5 mg/kg/day once daily for 7 days; format: functional, organism-based
Rattus norvegicus [26] = assay: Effect on LDLR mRNA expression in po dosed Sprague-Dawley rat liver; format: functional, organism-based; conditions: TDE = time-dependent effect
Rattus norvegicus [27] = assay: Toxicity in Sprague-Dawley rat assessed as suppression of thyroid hormone axis measured by decrease in total 3,5,3',5'-tetraiodo-L-thyronine level at 0.1 mg/kg, po after 7 weeks; format: organism-based; parameters: dose 0.1 mg/kg, route oral; conditions: in vivo, 1176 h
Mus musculus [28] = assay: Reduction in total […]-L-thyronine level in po dosed diet-induced obese C57BL/6 mouse; format: functional, organism-based; method in brief: as §1
Rattus norvegicus [29] = assay: Toxicity in Sprague-Dawley rat assessed as suppression of thyroid hormone axis measured by decrease in free 3,5,3',5'-tetraiodo-L-thyronine level at 0.1 mg/kg, po after 7 weeks; format: organism-based; parameters: dose 0.1 mg/kg, route oral; conditions: in vivo, 1176 h; method in brief: as §2
Rattus norvegicus [30] = assay: Toxic cardiac effect in Sprague-Dawley rat assessed as increase in heart weight at 1 mg/kg/day, po; format: toxicity, organism-based; parameters: route oral; conditions: in vivo
Rattus norvegicus [31] = assay: Toxicity in Sprague-Dawley rat assessed as suppression of thyroid hormone axis measured by decrease in serum TSH level at 1 mg/kg, po after 7 weeks; format: organism-based; parameters: dose 1 mg/kg, route oral; conditions: in vivo, 1176 h; method in brief: as §2
Rattus norvegicus [32] = assay: Toxic cardiac effect on Sprague-Dawley rat assessed as increase in first derivative of left ventricular pressure at >= 1 mg/kg/day, po for 7 days; format: toxicity, organism-based, Heart left ventricle; parameters: route oral; conditions: in vivo, 168 h; method in brief: as §4
Mus musculus [33] = assay: Reduction in total 3,5,3',5'-tetraiodo-L-thyronine level in po dosed diet-induced obese C57BL/6 mouse; format: functional, organism-based; method in brief: as §1
Mus musculus [34] = assay: Decrease in liver triglyceride level in po dosed diet-induced obese C57BL/6 mouse after 14 days; format: functional; parameters: scale not given: the % may be the effect or the level left; method in brief: as §5
Rattus norvegicus [35] = organism: Rattus norvegicus; assay: Reduction in plasma cholesterol level in cholesterol fed Sprague-Dawley rat; format: functional
Rattus norvegicus [36] = assay: Toxic cardiac effect in Sprague-Dawley rat assessed as increase in first derivative of left ventricular pressure at 1 mg/kg/day, po; format: toxicity, organism-based, Heart left ventricle; parameters: route oral; conditions: in vivo; method in brief: as §4
Rattus norvegicus [37] = assay: Toxicity in Sprague-Dawley rat assessed as suppression of thyroid hormone axis measured by decrease in TSH-beta mRNA level at 0.1 mg/kg, po after 7 weeks; format: organism-based; parameters: dose 0.1 mg/kg, route oral; conditions: in vivo, 1176 h; method in brief: as §2
Rattus norvegicus [38] = assay: Toxicity in Sprague-Dawley rat assessed as suppression of thyroid hormone axis measured by decrease in serum TSH level at 0.1 mg/kg, po after 7 weeks; format: organism-based; parameters: dose 0.1 mg/kg, route oral; conditions: in vivo, 1176 h; method in brief: as §2

## CC(C)c1cc(Oc2c(Cl)cc(CC(=O)O)cc2Cl)ccc1O
Mus musculus [1]
  Activity: 67%
Mus musculus [2]
  Activity: Active
Rattus norvegicus [3]
  Activity: Active
Mus musculus [4]
  Activity: Active
Rattus norvegicus [5]
  Activity: Active
Rattus norvegicus [6]
  Activity: Active
Rattus norvegicus [7]
  Activity: Active
Rattus norvegicus [8]
  Activity: tde
Mus musculus [9]
  Activity: 3%
Rattus norvegicus [10]
  Activity: Active
Mus musculus [11]
  Activity: 33%
Rattus norvegicus [12]
  Activity: 61%
Rattus norvegicus [13]
  Activity: tde
Rattus norvegicus [14]
  Activity: Active
Rattus norvegicus [15]
  Activity: Active
Mus musculus [16]
  Activity: Active
Rattus norvegicus [17]
  Activity: Active
Mus musculus [18]
  Activity: -10.6%
Rattus norvegicus [19]
  Activity: Active
Mus musculus [20]
  Activity: inactive
Rattus norvegicus [21]
  Activity: tde
Mus musculus [22]
  Activity: -55.8%
Rattus norvegicus [23]
  Activity: Active
Mus musculus [24]
  Activity: Active
Mus musculus [25]
  Activity: inactive
Rattus norvegicus [26]
  Activity: tde
Rattus norvegicus [27]
  Activity: Active
Mus musculus [28]
  Activity: Active
Rattus norvegicus [29]
  Activity: Active
Rattus norvegicus [30]
  Activity: Active
Rattus norvegicus [31]
  Activity: Active
Rattus norvegicus [32]
  Activity: Active
Mus musculus [33]
  Activity: Active
Mus musculus [34]
  Activity: 33%
Rattus norvegicus [35]
  ED50: 0.05 mg/kg
Rattus norvegicus [36]
  Activity: Active
Rattus norvegicus [37]
  Activity: Active
Rattus norvegicus [38]
  Activity: Active
